According to ChEMBL document CHEMBL4190404, “Synthesis and characterization of amino acid substituted sunitinib analogues for the treatment of AML” (Bioorg Med Chem Lett, 2018):

System: Receptor-type tyrosine-protein kinase FLT3 (Homo sapiens), P36888 [UNDEFINED MUTATION]
Test: Inhibition of FLT3 ITD mutant (unknown origin) using TAMRA-Src- tide as substrate at 12.5 uM after 1 hr by fluorescence polarization assay relative to control
Conditions: not given
Method in brief: (§1)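 FLT3-ITD kinase inhibition by fluorescence polarization IMAP assay; each compound tested at 12.5 and 1.25 μM; percent inhibition, average of two parallel measurements.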

Sequence of Receptor-type tyrosine-protein kinase FLT3 (Homo sapiens), P36888 [UNDEFINED MUTATION] (P36888 whole entry, looked up, change not shown): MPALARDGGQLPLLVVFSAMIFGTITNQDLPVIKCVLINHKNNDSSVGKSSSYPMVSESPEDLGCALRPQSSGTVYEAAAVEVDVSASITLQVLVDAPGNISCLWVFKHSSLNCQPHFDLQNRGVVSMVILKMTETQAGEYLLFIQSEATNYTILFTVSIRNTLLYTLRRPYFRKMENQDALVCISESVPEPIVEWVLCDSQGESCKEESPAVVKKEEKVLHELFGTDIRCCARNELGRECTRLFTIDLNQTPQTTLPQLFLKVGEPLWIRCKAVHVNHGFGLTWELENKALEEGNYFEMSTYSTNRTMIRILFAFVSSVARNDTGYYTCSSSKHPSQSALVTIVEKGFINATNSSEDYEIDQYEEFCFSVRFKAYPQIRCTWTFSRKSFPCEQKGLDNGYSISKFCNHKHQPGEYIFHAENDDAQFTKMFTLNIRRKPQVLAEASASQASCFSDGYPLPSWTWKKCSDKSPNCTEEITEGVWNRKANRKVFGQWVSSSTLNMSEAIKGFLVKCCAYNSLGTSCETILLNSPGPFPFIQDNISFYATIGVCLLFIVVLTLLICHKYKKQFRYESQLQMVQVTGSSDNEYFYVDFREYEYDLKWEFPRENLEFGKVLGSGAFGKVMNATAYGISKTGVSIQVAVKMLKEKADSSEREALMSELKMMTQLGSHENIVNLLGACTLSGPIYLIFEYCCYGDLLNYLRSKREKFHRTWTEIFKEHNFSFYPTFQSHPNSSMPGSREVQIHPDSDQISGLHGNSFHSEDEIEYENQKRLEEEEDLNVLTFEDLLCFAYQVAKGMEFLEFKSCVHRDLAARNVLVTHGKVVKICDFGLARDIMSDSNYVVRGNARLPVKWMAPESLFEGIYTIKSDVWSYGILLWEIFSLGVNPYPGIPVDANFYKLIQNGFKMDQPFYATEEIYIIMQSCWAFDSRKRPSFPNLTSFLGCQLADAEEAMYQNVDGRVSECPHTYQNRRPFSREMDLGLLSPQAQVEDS

SMILES | inhibition
Cc1[nH]c(/C=C2\C(=O)Nc3ccc(C(=O)N[C@@H](Cc4ccccc4)C(=O)O)cc32)c(C)c1C(=O)N[C@H](Cc1ccccc1)C(=O)O | > 100%
COC(=O)CC[C@@H](NC(=O)c1c(C)[nH]c(/C=C2\C(=O)Nc3ccc(C(=O)N[C@H](Cc4ccccc4)C(=O)OC)cc32)c1C)C(=O)OC | 63.8%
COC(=O)CC[C@@H](NC(=O)c1ccc2c(c1)/C(=C/c1[nH]c(C)c(C(=O)N[C@H](Cc3ccccc3)C(=O)O)c1C)C(=O)N2)C(=O)OC | > 100%
CCOC(=O)c1c(C)[nH]c(/C=C2\C(=O)Nc3ccc(C(=O)N[C@H](Cc4ccccc4)C(=O)O)cc32)c1C | 96.2%
COC(=O)CC[C@@H](NC(=O)c1c(C)[nH]c(/C=C2\C(=O)Nc3ccc(C(=O)N[C@H](Cc4ccccc4)C(=O)O)cc32)c1C)C(=O)OC | > 100%
COC(=O)CC[C@@H](NC(=O)c1c(C)[nH]c(/C=C2\C(=O)Nc3ccc(C(=O)O)cc32)c1C)C(=O)OC | > 100%
COC(=O)[C@H](Cc1ccccc1)NC(=O)c1ccc2c(c1)/C(=C/c1[nH]c(C)c(C(=O)N[C@H](Cc3ccccc3)C(=O)O)c1C)C(=O)N2 | > 100%
Cc1[nH]c(/C=C2\C(=O)Nc3ccc(C(=O)O)cc32)c(C)c1C(=O)N[C@H](Cc1ccccc1)C(=O)O | > 100%
COC(=O)CC[C@@H](NC(=O)c1ccc2c(c1)/C(=C/c1[nH]c(C)c(C(=O)N[C@@H](Cc3ccccc3)C(=O)O)c1C)C(=O)N2)C(=O)OC | > 100%
COC(=O)CC[C@H](NC(=O)c1ccc2c(c1)/C(=C/c1[nH]c(C)c(C(=O)N[C@H](Cc3ccccc3)C(=O)OC)c1C)C(=O)N2)C(=O)OC | 78%
COC(=O)[C@@H](Cc1ccccc1)NC(=O)c1ccc2c(c1)/C(=C/c1[nH]c(C)c(C(=O)N[C@H](Cc3ccccc3)C(=O)O)c1C)C(=O)N2 | > 100%
Cc1[nH]c(/C=C2\C(=O)Nc3ccc(C(=O)N[C@H](Cc4ccccc4)C(=O)O)cc32)c(C)c1C(=O)O | > 100%
Cc1[nH]c(/C=C2\C(=O)Nc3ccc(C(=O)N[C@H](Cc4ccccc4)C(=O)O)cc32)c(C)c1C(=O)N[C@H](Cc1ccccc1)C(=O)O | > 100%
COC(=O)[C@@H](Cc1ccccc1)NC(=O)c1c(C)[nH]c(/C=C2\C(=O)Nc3ccc(C(=O)N[C@@H](Cc4ccccc4)C(=O)O)cc32)c1C | > 100%
COC(=O)CC[C@H](NC(=O)c1c(C)[nH]c(/C=C2\C(=O)Nc3ccc(C(=O)N[C@H](Cc4ccccc4)C(=O)OC)cc32)c1C)C(=O)OC | 88.4%
COC(=O)CC[C@@H](NC(=O)c1c(C)[nH]c(/C=C2\C(=O)Nc3ccc(C(=O)OC)cc32)c1C)C(=O)OC | 93.5%
COC(=O)CC[C@H](NC(=O)c1c(C)[nH]c(/C=C2\C(=O)Nc3ccc(C(=O)N[C@H](CCC(=O)OC)C(=O)OC)cc32)c1C)C(=O)OC | 70.3%

System: Receptor-type tyrosine-protein kinase FLT3 (Homo sapiens), P36888 [UNDEFINED MUTATION]
Test: Inhibition of FLT3 ITD mutant (unknown origin) using TAMRA-Src- tide as substrate at 1.25 uM after 1 hr by fluorescence polarization assay relative to control
Conditions: not given
Method in brief: as §1

SMILES | inhibition
Cc1[nH]c(/C=C2\C(=O)Nc3ccc(C(=O)N[C@@H](Cc4ccccc4)C(=O)O)cc32)c(C)c1C(=O)N[C@H](Cc1ccccc1)C(=O)O | 104%
COC(=O)CC[C@@H](NC(=O)c1c(C)[nH]c(/C=C2\C(=O)Nc3ccc(C(=O)N[C@H](Cc4ccccc4)C(=O)OC)cc32)c1C)C(=O)OC | 37.9%
COC(=O)CC[C@@H](NC(=O)c1ccc2c(c1)/C(=C/c1[nH]c(C)c(C(=O)N[C@H](Cc3ccccc3)C(=O)O)c1C)C(=O)N2)C(=O)OC | 73%
CCOC(=O)c1c(C)[nH]c(/C=C2\C(=O)Nc3ccc(C(=O)N[C@H](Cc4ccccc4)C(=O)O)cc32)c1C | 47%
COC(=O)CC[C@@H](NC(=O)c1c(C)[nH]c(/C=C2\C(=O)Nc3ccc(C(=O)N[C@H](Cc4ccccc4)C(=O)O)cc32)c1C)C(=O)OC | 39.2%
COC(=O)CC[C@@H](NC(=O)c1c(C)[nH]c(/C=C2\C(=O)Nc3ccc(C(=O)O)cc32)c1C)C(=O)OC | 93.5%
COC(=O)[C@H](Cc1ccccc1)NC(=O)c1ccc2c(c1)/C(=C/c1[nH]c(C)c(C(=O)N[C@H](Cc3ccccc3)C(=O)O)c1C)C(=O)N2 | 89.6%
Cc1[nH]c(/C=C2\C(=O)Nc3ccc(C(=O)O)cc32)c(C)c1C(=O)N[C@H](Cc1ccccc1)C(=O)O | 87%
COC(=O)CC[C@@H](NC(=O)c1ccc2c(c1)/C(=C/c1[nH]c(C)c(C(=O)N[C@@H](Cc3ccccc3)C(=O)O)c1C)C(=O)N2)C(=O)OC | 67.7%
COC(=O)CC[C@H](NC(=O)c1ccc2c(c1)/C(=C/c1[nH]c(C)c(C(=O)N[C@H](Cc3ccccc3)C(=O)OC)c1C)C(=O)N2)C(=O)OC | 31.5%
COC(=O)[C@@H](Cc1ccccc1)NC(=O)c1ccc2c(c1)/C(=C/c1[nH]c(C)c(C(=O)N[C@H](Cc3ccccc3)C(=O)O)c1C)C(=O)N2 | 28.9%
Cc1[nH]c(/C=C2\C(=O)Nc3ccc(C(=O)N[C@H](Cc4ccccc4)C(=O)O)cc32)c(C)c1C(=O)O | 87.1%
Cc1[nH]c(/C=C2\C(=O)Nc3ccc(C(=O)N[C@H](Cc4ccccc4)C(=O)O)cc32)c(C)c1C(=O)N[C@H](Cc1ccccc1)C(=O)O | 76.8%
COC(=O)[C@@H](Cc1ccccc1)NC(=O)c1c(C)[nH]c(/C=C2\C(=O)Nc3ccc(C(=O)N[C@@H](Cc4ccccc4)C(=O)O)cc32)c1C | 93.5%
COC(=O)CC[C@H](NC(=O)c1c(C)[nH]c(/C=C2\C(=O)Nc3ccc(C(=O)N[C@H](Cc4ccccc4)C(=O)OC)cc32)c1C)C(=O)OC | 35.3%
COC(=O)CC[C@@H](NC(=O)c1c(C)[nH]c(/C=C2\C(=O)Nc3ccc(C(=O)OC)cc32)c1C)C(=O)OC | 88.3%
COC(=O)CC[C@H](NC(=O)c1c(C)[nH]c(/C=C2\C(=O)Nc3ccc(C(=O)N[C@H](CCC(=O)OC)C(=O)OC)cc32)c1C)C(=O)OC | 80.4%

System: MV4-11
Test: Antiproliferative activity against human MV4-11 cells after 72 hrs by Celltiter-Glo luminescent cell viability assay
Format: functional, cell-based
Conditions: MV4-11, 72 h
Method in brief: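 MV4-11 leukaemia cells, 72 h proliferation assay, luminescence read-out; IC50 determined from concentration–response.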

SMILES | IC50
COC(=O)CC[C@@H](NC(=O)c1c(C)[nH]c(/C=C2\C(=O)Nc3ccc(C(=O)N[C@H](Cc4ccccc4)C(=O)OC)cc32)c1C)C(=O)OC | 1.6 µM
COC(=O)[C@H](Cc1ccccc1)NC(=O)c1ccc2c(c1)/C(=C/c1[nH]c(C)c(C(=O)N[C@H](Cc3ccccc3)C(=O)O)c1C)C(=O)N2 | 18.1 µM
COC(=O)CC[C@H](NC(=O)c1ccc2c(c1)/C(=C/c1[nH]c(C)c(C(=O)N[C@H](Cc3ccccc3)C(=O)OC)c1C)C(=O)N2)C(=O)OC | > 30 µM
COC(=O)[C@@H](Cc1ccccc1)NC(=O)c1ccc2c(c1)/C(=C/c1[nH]c(C)c(C(=O)N[C@H](Cc3ccccc3)C(=O)O)c1C)C(=O)N2 | 19.7 µM
COC(=O)CC[C@H](NC(=O)c1c(C)[nH]c(/C=C2\C(=O)Nc3ccc(C(=O)N[C@H](Cc4ccccc4)C(=O)OC)cc32)c1C)C(=O)OC | 3.2 µM
COC(=O)CC[C@@H](NC(=O)c1c(C)[nH]c(/C=C2\C(=O)Nc3ccc(C(=O)OC)cc32)c1C)C(=O)OC | 1.3 µM
